{"source": "ChEMBL document CHEMBL1139053", "about": "“Quantitative structure-activity relationship (QSAR) of indoloacetamides as inhibitors of human isoprenylcysteine carboxyl methyltransferase” (Bioorg Med Chem Lett, 2007)"}
{"target": "Protein-S-isoprenylcysteine O-methyltransferase (Homo sapiens, UniProt O60725)", "sequence (O60725 whole entry)": "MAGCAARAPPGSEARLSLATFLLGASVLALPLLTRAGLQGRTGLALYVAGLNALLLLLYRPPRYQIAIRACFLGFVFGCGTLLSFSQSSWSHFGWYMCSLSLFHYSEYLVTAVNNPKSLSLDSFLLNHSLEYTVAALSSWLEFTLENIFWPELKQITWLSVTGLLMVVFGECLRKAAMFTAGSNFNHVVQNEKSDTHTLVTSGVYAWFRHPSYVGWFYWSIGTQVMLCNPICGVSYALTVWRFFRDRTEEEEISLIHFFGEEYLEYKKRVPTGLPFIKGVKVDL", "assay": "Inhibition of ICMT expressed in Sf9 cells", "summary_of_the_method": "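Sf9 membranes carrying ICMT added to start reactions with biotin-S-farnesyl L-cysteine and [3H]AdoMet in 100 mM Hepes pH 7.4, 5 mM MgCl2; 37 °C, 20 min; stopped with 10% Tween 20. [3H]methyl on substrate captured on streptavidin beads overnight at 4 °C, washed in phosphate-buffered NaCl, scintillation counted.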", "units": {"IC50": "µM"}}
{"smiles": "CCCCCCn1cc(CC(N)=O)c2cc(-c3cccc(C)c3)ccc21", "IC50": 7.41}
{"smiles": "CC(C)Cn1cc(CC(N)=O)c2cc(-c3ccc(F)c(Cl)c3)ccc21", "IC50": 9.12}
{"smiles": "COc1ccccc1-c1ccc2c(c1)c(CC(N)=O)cn2CCCOc1ccccc1", "IC50": 100}
{"smiles": "NC(=O)Cc1cn(CC2CC2)c2ccc(-c3cccc(F)c3)cc12", "IC50": 14.8}
{"smiles": "Cc1ccc(-c2ccc3c(c2)c(CC(N)=O)cn3Cc2cccc(C(F)(F)F)c2)cc1", "IC50": 6.46}
{"smiles": "CCCCCCCCn1cc(CC(N)=O)c2cc(-c3cccc(OCC)c3)ccc21", "IC50": 2.19}
{"smiles": "CCCCCCn1cc(CC(N)=O)c2cc(-c3ccc(F)c(Cl)c3)ccc21", "IC50": 9.33}
{"smiles": "Cc1cccc(-c2ccc3c(c2)c(CC(N)=O)cn3Cc2cccc(C(F)(F)F)c2)c1", "IC50": 7.94}
{"smiles": "Cc1cccc(-c2ccc3c(c2)c(CC(N)=O)cn3CC2CC2)c1", "IC50": 9.12}
{"smiles": "NC(=O)Cc1cn(Cc2cccc(C(F)(F)F)c2)c2ccc(-c3cccc(F)c3)cc12", "IC50": 5.75}
{"smiles": "CCCCCCCCn1cc(CC(N)=O)c2cc(-c3ccc(C)cc3)ccc21", "IC50": 10.7}
{"smiles": "CCOc1cccc(-c2ccc3c(c2)c(CC(N)=O)cn3Cc2cccc(C(F)(F)F)c2)c1", "IC50": 4.9}
{"smiles": "NC(=O)Cc1cn(Cc2cccc(C(F)(F)F)c2)c2ccc(-c3ccc(Oc4ccccc4)cc3)cc12", "IC50": 100}
{"smiles": "CCOc1cccc(-c2ccc3c(c2)c(CC(N)=O)cn3Cc2ccc3ccccc3c2)c1", "IC50": 8.32}
{"smiles": "Cc1cccc(-c2ccc3c(c2)c(CC(N)=O)cn3CCCOc2ccccc2)c1", "IC50": 100}
{"smiles": "Cc1cccc(-c2ccc3c(c2)c(CC(N)=O)cn3Cc2ccccc2)c1", "IC50": 6.46}
{"smiles": "CCOc1cccc(-c2ccc3c(c2)c(CC(N)=O)cn3Cc2ccc(C(C)(C)C)cc2)c1", "IC50": 12.6}
{"smiles": "Cc1cccc(-c2ccc3c(c2)c(CC(N)=O)cn3CC(C)C)c1", "IC50": 15.8}
{"smiles": "Cc1cccc(-c2ccc3c(c2)c(CC(N)=O)cn3Cc2ccc3ccccc3c2)c1", "IC50": 17.4}
{"smiles": "COc1ccccc1-c1ccc2[nH]cc(CC(N)=O)c2c1", "IC50": 100}
{"smiles": "NC(=O)Cc1c[nH]c2ccc(-c3ccc(F)c(Cl)c3)cc12", "IC50": 100}
{"smiles": "NC(=O)Cc1cn(CCCOc2ccccc2)c2ccc(-c3cccc(F)c3)cc12", "IC50": 100}
{"smiles": "Cc1ccc(-c2ccc3c(c2)c(CC(N)=O)cn3Cc2ccc3ccccc3c2)cc1", "IC50": 19.5}
{"smiles": "CCCCCCCCn1cc(CC(N)=O)c2cc(-c3cccc(F)c3)ccc21", "IC50": 2.4}
{"smiles": "CCCCCCn1cc(CC(N)=O)c2cc(-c3ccc(Oc4ccccc4)cc3)ccc21", "IC50": 100}
{"smiles": "COc1ccccc1-c1ccc2c(c1)c(CC(N)=O)cn2CC(C)C", "IC50": 21.9}
{"smiles": "CCOc1cccc(-c2ccc3[nH]cc(CC(N)=O)c3c2)c1", "IC50": 100}
{"smiles": "Cc1ccc(-c2ccc3c(c2)c(CC(N)=O)cn3CC(C)C)cc1", "IC50": 9.77}
{"smiles": "CCCCCCn1cc(CC(N)=O)c2cc(-c3cccc(F)c3)ccc21", "IC50": 12.9}
{"smiles": "CC(C)Cn1cc(CC(N)=O)c2cc(-c3cccc(F)c3)ccc21", "IC50": 3.72}
{"smiles": "CCOc1cccc(-c2ccc3c(c2)c(CC(N)=O)cn3CC(C)C)c1", "IC50": 6.17}
{"smiles": "NC(=O)Cc1cn(CCCOc2ccccc2)c2ccc(-c3cc(C(F)(F)F)cc(C(F)(F)F)c3)cc12", "IC50": 100}
{"smiles": "NC(=O)Cc1cn(Cc2ccccc2)c2ccc(-c3ccc(F)c(Cl)c3)cc12", "IC50": 10.5}
{"smiles": "CCCCCCCCn1cc(CC(N)=O)c2cc(-c3cc(C(F)(F)F)cc(C(F)(F)F)c3)ccc21", "IC50": 37.2}
{"smiles": "CCCCCCn1cc(CC(N)=O)c2cc(-c3cccc(OCC)c3)ccc21", "IC50": 6.61}
{"smiles": "CC(C)(C)c1ccc(Cn2cc(CC(N)=O)c3cc(-c4ccc(F)c(Cl)c4)ccc32)cc1", "IC50": 7.59}
{"smiles": "NC(=O)Cc1cn(CC2CC2)c2ccc(-c3ccc(Oc4ccccc4)cc3)cc12", "IC50": 100}
{"smiles": "CCOc1cccc(-c2ccc3c(c2)c(CC(N)=O)cn3CC2CC2)c1", "IC50": 6.46}
{"smiles": "NC(=O)Cc1c[nH]c2ccc(-c3cccc(F)c3)cc12", "IC50": 39.8}
{"smiles": "CC(C)Cn1cc(CC(N)=O)c2cc(-c3cc(C(F)(F)F)cc(C(F)(F)F)c3)ccc21", "IC50": 25.7}
{"smiles": "CC(C)(C)c1ccc(Cn2cc(CC(N)=O)c3cc(-c4cccc(F)c4)ccc32)cc1", "IC50": 5.01}
{"smiles": "COc1ccccc1-c1ccc2c(c1)c(CC(N)=O)cn2Cc1cccc(C(F)(F)F)c1", "IC50": 6.17}
{"smiles": "COc1ccccc1-c1ccc2c(c1)c(CC(N)=O)cn2Cc1ccccc1", "IC50": 13.2}
{"smiles": "NC(=O)Cc1cn(CC2CC2)c2ccc(-c3ccc(F)c(Cl)c3)cc12", "IC50": 5.75}
{"smiles": "CCCCCCn1cc(CC(N)=O)c2cc(-c3ccccc3OC)ccc21", "IC50": 8.13}
{"smiles": "NC(=O)Cc1cn(Cc2cccc(C(F)(F)F)c2)c2ccc(-c3ccc(F)c(Cl)c3)cc12", "IC50": 6.17}
{"smiles": "CC(C)(C)c1ccc(Cn2cc(CC(N)=O)c3cc(-c4cc(C(F)(F)F)cc(C(F)(F)F)c4)ccc32)cc1", "IC50": 29.5}
{"smiles": "NC(=O)Cc1cn(Cc2ccc3ccccc3c2)c2ccc(-c3ccc(Oc4ccccc4)cc3)cc12", "IC50": 100}
{"smiles": "Cc1cccc(-c2ccc3[nH]cc(CC(N)=O)c3c2)c1", "IC50": 100}
{"smiles": "CCCCCCn1cc(CC(N)=O)c2cc(-c3ccc(C)cc3)ccc21", "IC50": 7.41}
{"smiles": "NC(=O)Cc1c[nH]c2ccc(-c3cc(C(F)(F)F)cc(C(F)(F)F)c3)cc12", "IC50": 100}
{"smiles": "COc1ccccc1-c1ccc2c(c1)c(CC(N)=O)cn2CC1CC1", "IC50": 16.2}
{"smiles": "NC(=O)Cc1cn(Cc2ccc3ccccc3c2)c2ccc(-c3cc(C(F)(F)F)cc(C(F)(F)F)c3)cc12", "IC50": 100}
{"smiles": "NC(=O)Cc1cn(Cc2cccc(C(F)(F)F)c2)c2ccc(-c3cc(C(F)(F)F)cc(C(F)(F)F)c3)cc12", "IC50": 100}
{"smiles": "NC(=O)Cc1cn(CCCOc2ccccc2)c2ccc(-c3ccc(Oc4ccccc4)cc3)cc12", "IC50": 100}
{"smiles": "NC(=O)Cc1cn(CC2CC2)c2ccc(-c3cc(C(F)(F)F)cc(C(F)(F)F)c3)cc12", "IC50": 100}
{"smiles": "Cc1ccc(-c2ccc3[nH]cc(CC(N)=O)c3c2)cc1", "IC50": 100}
{"smiles": "CCCCCCCCn1cc(CC(N)=O)c2cc(-c3ccc(F)c(Cl)c3)ccc21", "IC50": 7.08}
{"smiles": "NC(=O)Cc1cn(Cc2ccccc2)c2ccc(-c3cccc(F)c3)cc12", "IC50": 10.7}
{"smiles": "CCCCCCCCn1cc(CC(N)=O)c2cc(-c3ccccc3OC)ccc21", "IC50": 6.03}
